Measured values taken from ChEMBL document CHEMBL2029249, “N-Methyl-3-(tetrahydro-2H-pyran-4-yl)-2,3,4,9-tetrahydro-1H-carbazole-6-carboxamides as a novel class of cannabinoid receptors agonists with low CNS penetration” (Bioorg Med Chem Lett, 2012).
Converted amounts (≈) assume the structure as drawn.

How the values were obtained:
[1] = Thermodynamic solubility of the compound at pH 7.4; settings: buffer
[2] = Intrinsic clearance in human liver microsomes at 1 uM in presence of NADPH; type: ADME, Microsome; settings: read-out: CLH
[3] = Ratio of drug level in brain to plasma in rat by microdialysis assay
Cannabinoid receptor 1 [4] = molecular target: T1, Cannabinoid receptor 1 (Homo sapiens, UniProt P21554); experiment: Agonist activity at human CB1 receptor expressed in HEK293 cells assessed as [35S]GTPgamma binding; type: functional, cell-based
T1 sequence (P21554 whole entry): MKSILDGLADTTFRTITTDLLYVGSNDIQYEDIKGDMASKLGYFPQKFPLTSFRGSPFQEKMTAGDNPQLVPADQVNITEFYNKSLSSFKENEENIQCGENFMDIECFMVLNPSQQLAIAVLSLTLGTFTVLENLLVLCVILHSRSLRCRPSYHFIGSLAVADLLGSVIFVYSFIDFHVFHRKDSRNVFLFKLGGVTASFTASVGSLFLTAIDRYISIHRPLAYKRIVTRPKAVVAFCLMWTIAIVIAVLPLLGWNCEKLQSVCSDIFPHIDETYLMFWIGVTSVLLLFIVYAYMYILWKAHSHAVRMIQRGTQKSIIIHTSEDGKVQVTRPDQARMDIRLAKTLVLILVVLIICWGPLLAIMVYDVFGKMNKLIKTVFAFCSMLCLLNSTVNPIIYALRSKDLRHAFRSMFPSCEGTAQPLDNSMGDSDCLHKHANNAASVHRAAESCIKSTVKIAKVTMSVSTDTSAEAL

Cannabinoid receptor 1 [5] = molecular target: T1, Cannabinoid receptor 1; experiment: Agonist activity at human CB1 receptor expressed in HEK293 cells assessed as [35S]GTPgamma binding relative to WIN55212-2; type: functional, cell-based
How it was run: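 GTPγ35S binding on membranes from HEK293 EBNA cells stably transfected with cloned human CB1; Emax relative to WIN55,212-2 as reference agonist; means of at least three measurements.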

[6] = molecular target: Voltage-gated inwardly rectifying potassium channel KCNH2 (Homo sapiens, UniProt Q12809)
Chain of Voltage-gated inwardly rectifying potassium channel KCNH2 (Q12809 whole entry): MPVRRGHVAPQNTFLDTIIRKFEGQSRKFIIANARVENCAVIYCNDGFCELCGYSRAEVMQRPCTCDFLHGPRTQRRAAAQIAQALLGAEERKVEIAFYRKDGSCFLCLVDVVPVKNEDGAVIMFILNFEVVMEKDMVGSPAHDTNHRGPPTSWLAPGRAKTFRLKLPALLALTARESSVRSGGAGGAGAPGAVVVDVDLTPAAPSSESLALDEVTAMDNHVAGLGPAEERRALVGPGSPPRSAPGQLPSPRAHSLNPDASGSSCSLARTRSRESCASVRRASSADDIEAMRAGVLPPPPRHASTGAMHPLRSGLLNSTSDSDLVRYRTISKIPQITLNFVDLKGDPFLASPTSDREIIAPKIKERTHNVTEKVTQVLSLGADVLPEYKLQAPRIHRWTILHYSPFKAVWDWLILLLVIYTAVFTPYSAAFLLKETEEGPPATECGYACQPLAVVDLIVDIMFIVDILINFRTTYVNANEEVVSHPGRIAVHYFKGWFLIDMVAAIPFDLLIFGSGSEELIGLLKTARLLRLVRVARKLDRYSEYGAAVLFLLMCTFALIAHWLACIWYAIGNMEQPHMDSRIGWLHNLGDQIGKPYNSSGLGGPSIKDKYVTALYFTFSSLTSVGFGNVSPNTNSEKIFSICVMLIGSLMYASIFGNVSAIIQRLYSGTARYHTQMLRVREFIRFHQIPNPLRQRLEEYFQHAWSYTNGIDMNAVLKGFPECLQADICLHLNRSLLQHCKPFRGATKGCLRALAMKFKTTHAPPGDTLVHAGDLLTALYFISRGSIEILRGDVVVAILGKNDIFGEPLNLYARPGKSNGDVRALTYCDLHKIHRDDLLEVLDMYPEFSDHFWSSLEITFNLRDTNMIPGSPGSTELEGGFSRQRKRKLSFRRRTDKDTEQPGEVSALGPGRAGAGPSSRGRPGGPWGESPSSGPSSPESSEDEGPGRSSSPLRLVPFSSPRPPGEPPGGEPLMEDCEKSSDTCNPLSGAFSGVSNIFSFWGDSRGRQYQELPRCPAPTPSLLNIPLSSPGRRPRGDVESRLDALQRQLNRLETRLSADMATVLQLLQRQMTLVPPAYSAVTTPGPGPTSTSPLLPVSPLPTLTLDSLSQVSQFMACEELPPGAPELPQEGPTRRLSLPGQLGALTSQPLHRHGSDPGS

Cannabinoid receptor 1 [7] = molecular target: T1, Cannabinoid receptor 1; experiment: Displacement of [3H]CP55940 from human CB1 receptor expressed in HEK293 cells; type: cell-based
Cytochrome P450 2D6 = Cytochrome P450 2D6 (Homo sapiens, UniProt P10635); experiment: Inhibition of CYP2D6 in human liver microsomes; type: ADME, Microsome
Chain of Cytochrome P450 2D6 (P10635 whole entry): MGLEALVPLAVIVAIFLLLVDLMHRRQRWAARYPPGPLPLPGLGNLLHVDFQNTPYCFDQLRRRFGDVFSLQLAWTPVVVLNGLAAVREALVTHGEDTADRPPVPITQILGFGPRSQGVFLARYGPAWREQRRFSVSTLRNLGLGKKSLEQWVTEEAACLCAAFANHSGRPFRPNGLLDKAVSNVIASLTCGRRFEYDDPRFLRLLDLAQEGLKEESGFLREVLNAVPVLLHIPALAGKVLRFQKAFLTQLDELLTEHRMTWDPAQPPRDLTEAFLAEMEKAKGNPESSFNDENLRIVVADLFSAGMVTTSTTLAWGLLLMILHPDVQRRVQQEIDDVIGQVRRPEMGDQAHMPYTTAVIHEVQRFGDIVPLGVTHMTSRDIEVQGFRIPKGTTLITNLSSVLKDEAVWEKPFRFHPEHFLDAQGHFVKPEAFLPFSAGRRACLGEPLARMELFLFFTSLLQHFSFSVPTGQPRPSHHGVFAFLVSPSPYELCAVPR

[8] = Plasma protein binding in Sprague-Dawley rat; type: ADME, cell-free; settings: read-out: PPB (converted)
[9] = Tmax in Sprague-Dawley rat at 9 umol/kg, po; type: ADME, organism-based; settings: in vivo
Rattus norvegicus = experiment: Analgesic activity in sc dosed rat assessed as reversal of carrageenan-induced heat hyperalgesia; type: functional, organism-based
How it was run: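 Rat carrageenan inflammatory pain model; reversal of heat hyperalgesia after subcutaneous dosing at 10, 30 and 100 µmol/kg.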

[10] = Volume of distribution at steady state in Sprague-Dawley rat at 2 umol/kg, iv; type: ADME, organism-based; settings: in vivo, read-out: Vdss
Cannabinoid receptor 2 = Cannabinoid receptor 2 (Homo sapiens, UniProt P34972); experiment: Binding affinity to human CB2 receptor
Chain of Cannabinoid receptor 2 (P34972 whole entry): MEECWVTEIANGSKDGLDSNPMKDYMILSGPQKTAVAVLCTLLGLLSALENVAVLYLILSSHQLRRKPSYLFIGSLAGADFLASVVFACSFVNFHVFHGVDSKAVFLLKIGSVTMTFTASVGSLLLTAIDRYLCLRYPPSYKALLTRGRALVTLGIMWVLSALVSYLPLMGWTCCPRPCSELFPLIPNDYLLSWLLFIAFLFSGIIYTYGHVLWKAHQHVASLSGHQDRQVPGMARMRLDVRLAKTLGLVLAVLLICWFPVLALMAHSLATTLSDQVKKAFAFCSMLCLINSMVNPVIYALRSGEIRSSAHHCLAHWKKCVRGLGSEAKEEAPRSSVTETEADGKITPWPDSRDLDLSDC

Plasma [11] = experiment: Plasma concentration in rat carrageenan inflammatory pain model at 100 umol/kg, sc; type: ADME, cell-free
How it was run: (§1)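 Rats in carrageenan inflammatory pain model dosed sc at 10, 30 or 100 µmol/kg; total plasma and brain levels by protein precipitation with ACN (brain homogenised first), centrifugation 9000g, 30 min, 4 °C, then reversed-phase LC-electrospray MS/MS against a serial-dilution calibration curve.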

[12] = Oral bioavailability in Sprague-Dawley rat at 9 umol/kg; type: ADME, organism-based; settings: in vivo
[13] = Cmax in Sprague-Dawley rat at 9 umol/kg, po; type: ADME, organism-based; set-up: dose 9 umol/kg, route oral; settings: in vivo
Cytochrome P450 2C19 = Cytochrome P450 2C19 (Homo sapiens, UniProt P33261); experiment: Inhibition of CYP2C19 in human liver microsomes; type: ADME, Microsome
Chain of Cytochrome P450 2C19 (P33261 whole entry, canonical isoform): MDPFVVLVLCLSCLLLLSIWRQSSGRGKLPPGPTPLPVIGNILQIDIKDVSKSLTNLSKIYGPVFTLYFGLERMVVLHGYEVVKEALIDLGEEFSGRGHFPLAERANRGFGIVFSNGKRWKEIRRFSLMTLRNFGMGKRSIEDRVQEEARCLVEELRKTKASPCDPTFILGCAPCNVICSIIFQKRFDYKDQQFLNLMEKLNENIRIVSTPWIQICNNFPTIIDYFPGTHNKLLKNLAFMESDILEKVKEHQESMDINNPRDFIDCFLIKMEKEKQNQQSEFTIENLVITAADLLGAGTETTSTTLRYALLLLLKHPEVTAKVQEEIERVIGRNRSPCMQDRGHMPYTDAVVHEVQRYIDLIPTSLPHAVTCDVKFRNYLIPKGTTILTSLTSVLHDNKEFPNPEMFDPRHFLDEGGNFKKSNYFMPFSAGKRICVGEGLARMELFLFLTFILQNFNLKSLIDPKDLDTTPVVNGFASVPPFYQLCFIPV
How it was run: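 IC50 determined in human liver microsomes as part of a five-isoform panel (CYP1A2, CYP2C9, CYP2C19, CYP2D6, CYP3A4) to assess drug-interaction potential.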

Brain = experiment: Drug uptake in carrageenan inflammatory pain model of rat brain at 10 to 100 umol/kg, sc; type: ADME, organism-based; settings: in vivo; how it was run: as §1
Plasma [14] = experiment: Plasma concentration in rat carrageenan inflammatory pain model at 10 umol/kg, sc; type: ADME, cell-free; how it was run: as §1
[15] = Clearance in Sprague-Dawley rat at 2 umol/kg, iv; type: ADME, organism-based; settings: in vivo
[16] = Intrinsic clearance in rat liver microsomes; type: ADME, Microsome; settings: read-out: CLH
How it was run: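 Rat liver microsomes; intrinsic clearance expressed per mg microsomal protein.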

Cytochrome P450 3A4 = Cytochrome P450 3A4 (Homo sapiens, UniProt P08684); experiment: Inhibition of CYP3A4 in human liver microsomes; type: ADME, Microsome
Chain of Cytochrome P450 3A4 (P08684 whole entry): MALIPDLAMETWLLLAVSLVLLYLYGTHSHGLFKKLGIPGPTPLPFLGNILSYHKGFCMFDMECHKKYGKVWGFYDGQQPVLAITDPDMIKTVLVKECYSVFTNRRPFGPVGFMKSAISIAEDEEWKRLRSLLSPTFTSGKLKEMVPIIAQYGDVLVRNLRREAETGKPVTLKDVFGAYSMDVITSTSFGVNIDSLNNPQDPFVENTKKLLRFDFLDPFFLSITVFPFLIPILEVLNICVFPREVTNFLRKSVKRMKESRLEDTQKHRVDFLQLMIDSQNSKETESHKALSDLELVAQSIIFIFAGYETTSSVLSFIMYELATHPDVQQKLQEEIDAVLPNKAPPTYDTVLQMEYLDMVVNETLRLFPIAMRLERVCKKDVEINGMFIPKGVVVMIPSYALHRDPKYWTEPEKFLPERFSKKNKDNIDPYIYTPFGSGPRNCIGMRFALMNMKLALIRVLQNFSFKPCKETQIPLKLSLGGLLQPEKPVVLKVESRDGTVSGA

[17] = Terminal half life in Sprague-Dawley rat at 2 umol/kg, iv; type: ADME, organism-based; settings: in vivo, read-out: beta t1/2 (converted)
Cytochrome P450 2C9 = Cytochrome P450 2C9 (Homo sapiens, UniProt P11712); experiment: Inhibition of CYP2C9 in human liver microsomes; type: ADME, Microsome
Chain of Cytochrome P450 2C9 (P11712 whole entry): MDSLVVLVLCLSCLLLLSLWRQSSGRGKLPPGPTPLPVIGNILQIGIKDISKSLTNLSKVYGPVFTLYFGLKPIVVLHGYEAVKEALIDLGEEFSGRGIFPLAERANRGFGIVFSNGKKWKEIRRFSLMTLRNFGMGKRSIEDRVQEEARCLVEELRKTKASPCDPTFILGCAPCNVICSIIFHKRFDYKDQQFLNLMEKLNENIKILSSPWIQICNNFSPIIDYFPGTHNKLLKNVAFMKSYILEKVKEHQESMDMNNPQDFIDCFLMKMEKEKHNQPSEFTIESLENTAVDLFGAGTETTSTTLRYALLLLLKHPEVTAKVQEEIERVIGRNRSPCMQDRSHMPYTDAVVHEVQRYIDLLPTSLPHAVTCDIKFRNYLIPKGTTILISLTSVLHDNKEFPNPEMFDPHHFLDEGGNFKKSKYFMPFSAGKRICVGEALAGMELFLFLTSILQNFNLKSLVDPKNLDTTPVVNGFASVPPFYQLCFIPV

[18] = Apparent permeability from apical to basal side of human Caco2 cells at 10 uM; settings: Caco-2
Plasma [19] = experiment: Plasma concentration in rat carrageenan inflammatory pain model at 30 umol/kg, sc; type: ADME, cell-free; how it was run: as §1
Cytochrome P450 1A2 = molecular target: T2, Cytochrome P450 1A2 (Homo sapiens, UniProt P05177); experiment: Inhibition of CYP1A2 in human liver microsomes; type: ADME, Microsome
T2 sequence (P05177 whole entry): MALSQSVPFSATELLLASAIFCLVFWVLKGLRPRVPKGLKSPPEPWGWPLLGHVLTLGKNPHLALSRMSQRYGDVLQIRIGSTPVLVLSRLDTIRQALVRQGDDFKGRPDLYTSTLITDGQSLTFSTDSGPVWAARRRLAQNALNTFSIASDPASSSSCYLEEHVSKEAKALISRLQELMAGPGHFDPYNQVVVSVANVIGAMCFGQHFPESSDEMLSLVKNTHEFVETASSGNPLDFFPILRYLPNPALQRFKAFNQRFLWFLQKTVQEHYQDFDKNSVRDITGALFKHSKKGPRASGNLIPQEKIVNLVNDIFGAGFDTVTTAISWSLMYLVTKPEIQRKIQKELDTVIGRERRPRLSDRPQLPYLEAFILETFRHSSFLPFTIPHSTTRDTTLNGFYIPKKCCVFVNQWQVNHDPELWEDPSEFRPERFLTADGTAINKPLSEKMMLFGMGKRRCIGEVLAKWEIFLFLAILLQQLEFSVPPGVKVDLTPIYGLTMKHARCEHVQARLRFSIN

Row | SMILES | solubility thermodynamic [1] | microsomal CLint at 1 µM [2] | Kp [3] | EC50 (Cannabinoid receptor 1 [4]) | Emax (Cannabinoid receptor 1 [5]) | Ki (Cannabinoid receptor 1 [7]) | Ki (Cannabinoid receptor 2) | also measured
1 | CN(CCCC(=O)NC1COC1)C(=O)c1ccc2c(c1)c1c(n2C)CC[C@@H](C2CCOCC2)C1 | 1670 µM (≈ 781 µg/mL) | 29 µL/min/mg | 0.019 | 43.7 nM | 116% | – | – | –
2 | CCN(CCCC(=O)NCCO)C(=O)c1ccc2c(c1)c1c(n2C)CC[C@@H](C2CCOCC2)C1 | 760 µM (≈ 357 µg/mL) | 38 µL/min/mg | < 0.02 | – | 113% | – | – | IC50 [6]: > 33000 nM
3 | CCN(CCCC(=O)NC1CC1)C(=O)c1ccc2c(c1)c1c(n2C)CCC(C2CCOCC2)C1 (stereo not given) | 224 µM (≈ 104 µg/mL) | 143 µL/min/mg | – | 2.9 nM | 114% | – | – | –
4 | CNC(=O)CCCN(C)C(=O)c1ccc2c(c1)c1c(n2C)CC[C@@H](C2CCOCC2)C1 | 1120 µM (≈ 478 µg/mL) | 26 µL/min/mg | 0.02 | 51.4 nM | 116% | 29.3 nM | 15.5 nM | INH (Cytochrome P450 2D6): > 20 µM; fraction unbound [8]: 0.021; Tmax [9]: 2.2 h; Activity (Rattus norvegicus): Dose-dependent effect; Vd [10]: 0.3 L/kg; concentration (Plasma [11]): 50.7 µM; bioavailability [12]: 100%; Cmax [13]: 6.3 µM; INH (Cytochrome P450 2C19): > 20 µM; Drug uptake (Brain): Not Active; concentration (Plasma [14]): 6.9 µM; clearance [15]: 2.8 mL/min/kg; microsomal CLint [16]: 61 µL/min/mg; INH (Cytochrome P450 3A4): > 20 µM; half-life [17]: 2.4 h; IC50 (Cytochrome P450 2C9): 7000 nM; Papp A→B at 10 µM [18]: 12 ×10⁻⁶ cm/s; concentration (Plasma [19]): 9.1 µM; INH (Cytochrome P450 1A2): > 20 µM
5 | CCN(CC(=O)NC1CC1)C(=O)c1ccc2c(c1)c1c(n2C)CC[C@H](C2CCOCC2)C1 | 49 µM (≈ 21.4 µg/mL) | – | – | 24.2 nM | 106% | 17.3 nM | – | –
6 | CN(CCCC(=O)NC1CC1)C(=O)c1ccc2c(c1)c1c(n2C)CCC(C2CCOCC2)C1 (stereo not given) | 444 µM (≈ 201 µg/mL) | 73 µL/min/mg | – | – | 113% | – | – | –
7 | CN(CCCC(=O)NCC#N)C(=O)c1ccc2c(c1)c1c(n2C)CC[C@@H](C2CCOCC2)C1 | 300 µM (≈ 135 µg/mL) | 42 µL/min/mg | – | – | 110% | – | – | –
8 | Cn1c2c(c3cc(C(=O)NCCCC(=O)NC4CC4)ccc31)CC(C1CCOCC1)CC2 (stereo not given) | 1 µM (≈ 0.438 µg/mL) | 47 µL/min/mg | – | – | – | – | – | IC50 [6]: > 31000 nM
9 | CN(CC(=O)NC1CC1)C(=O)c1ccc2c(c1)c1c(n2C)CC[C@@H](C2CCOCC2)C1 | 86 µM (≈ 36.4 µg/mL) | 30 µL/min/mg | 0.024 | 39.9 nM | 116% | 24.5 nM | 21.5 nM | Papp A→B at 10 µM [18]: 27 ×10⁻⁶ cm/s
10 | CN(CC(=O)NC1CC1)C(=O)c1ccc2c(c1)c1c(n2C)CC[C@H](C2CCOCC2)C1 | 63 µM (≈ 26.7 µg/mL) | 38 µL/min/mg | – | 446 nM | 111% | 177 nM | 49.1 nM | –
11 | CNC(=O)CCCN(C)C(=O)c1ccc2c(c1)c1c(n2C)CC[C@H](C2CCOCC2)C1 | 1070 µM (≈ 455 µg/mL) | 31 µL/min/mg | – | – | – | 576 nM | – | –
12 | CN(CC(=O)NC1CC1)C(=O)c1ccc2c(c1)c1c(n2C)CCC(C2CCOCC2)C1 (racemic) | 108 µM (≈ 45.7 µg/mL) | 37 µL/min/mg | – | – | 121% | – | 26.3 nM | –
13 | CN(CCC(=O)NC1CC1)C(=O)c1ccc2c(c1)c1c(n2C)CCC(C2CCOCC2)C1 (stereo not given) | 523 µM (≈ 229 µg/mL) | – | – | – | – | – | – | –
